Most compounds without a hit are left out; they make up all but 1% or so of the library.
FXIa mix inh: inhibitors of human coagulation factor XIa, pooled mixtures; P03951; purified FXIa, fluorogenic substrate; inhibition, % at 5 µM; hit rate 0.19% among 62,000; AID 680;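 note: each value is inhibition by a whole ten-compound pool holding the compound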
AP ELISA ortho: alternative pathway complement inhibition, orthogonal assay; hit rate 0.08% among 62,000; AID 1235; Human serum alternative complement pathway, LPS-coated ELISA, C3 deposition; tested in compound mixtures; inhibition, % at 5 µM;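 active = inhibition above 30% in each of the two pooled mixtures holding the compound, so the lower value exceeds 30%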
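Test system: human serum complement alternative pathway, C3 deposition onto LPS / Medium: Mg2+-EGTA GVB++ buffer containing human serum at 1:15 dilution / Probe or stimulus: Plate-bound LPS / Times: 1 h at 37 °C / Signal: ELISA with HRP anti-human C3 antibody, TMB substrate, absorbance 450 nm / Measure: percent inhibition / Repeats: two pool placements per compound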
HePTP inh: inhibitors of human HePTP phosphatase. P35236. recombinant HePTP phosphatase activity, OD absorbance. inhibition, % at 20 µM. hit rate 0.64% among 110,000. AID 521; in the data active = inhibition above about 50%
FXIIa mix inh: blocks human factor XIIa in pooled compound mixtures; inhibition, % at 5 µM; hit rate 0.2% among 62,000; P00748; purified FXIIa, fluorogenic substrate; AID 684
BAP1 block: blocks human BAP1 ubiquitin-AMC hydrolysis; recombinant BAP1, Ub-AMC hydrolysis fluorescence kinetic; stronger effect = lower value; hit rate 0.48% among 72,000; Q92560; calls only at 20 µM;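 active = activity remaining at or below 50% of control, provided the compound also passes the data quality filters; inactive = the rest, including low values that fail the filters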
Target sequence (Q92560 whole entry, looked up): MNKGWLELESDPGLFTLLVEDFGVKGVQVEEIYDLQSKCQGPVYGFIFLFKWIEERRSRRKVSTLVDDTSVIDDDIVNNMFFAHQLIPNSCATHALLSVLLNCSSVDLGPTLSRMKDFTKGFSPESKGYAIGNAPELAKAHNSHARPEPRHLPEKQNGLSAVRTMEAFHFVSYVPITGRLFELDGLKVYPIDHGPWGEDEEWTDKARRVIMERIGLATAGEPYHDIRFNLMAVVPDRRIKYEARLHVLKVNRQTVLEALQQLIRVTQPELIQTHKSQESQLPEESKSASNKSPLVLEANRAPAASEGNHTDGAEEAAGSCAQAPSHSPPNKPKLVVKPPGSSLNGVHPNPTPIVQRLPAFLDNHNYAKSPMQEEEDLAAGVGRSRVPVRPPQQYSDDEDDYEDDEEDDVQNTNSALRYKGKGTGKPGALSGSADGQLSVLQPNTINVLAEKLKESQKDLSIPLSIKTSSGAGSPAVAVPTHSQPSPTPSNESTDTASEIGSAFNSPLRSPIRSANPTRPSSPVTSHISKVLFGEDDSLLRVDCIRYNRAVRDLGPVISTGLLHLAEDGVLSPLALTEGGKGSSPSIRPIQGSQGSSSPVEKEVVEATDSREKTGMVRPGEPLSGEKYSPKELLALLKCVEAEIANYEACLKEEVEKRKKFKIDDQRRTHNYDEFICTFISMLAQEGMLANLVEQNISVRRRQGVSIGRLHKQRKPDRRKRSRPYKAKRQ
A number is an active result. Cut-off read from the data, not from the text of the source, unless noted: active = inhibition above about 20% (passing the limit was not always enough); inactive = the rest.

Screening CCOC(=O)c1ccc(N2NC(=O)/C(=C/c3ccc(O)c(OCC)c3)C2=O)cc1 returned HePTP inh inactive.
For COC(=O)C1=C(C)N(C)C(C)=C(C(=O)OC)C1c1ccccc1C the results were FXIa mix inh 23.6, AP ELISA ortho inactive, HePTP inh inactive, FXIIa mix inh inactive and BAP1 block inactive.
Screening CC(C)C(c1nnnn1Cc1ccccc1)N(Cc1ccco1)Cc1cccs1 (stereo unspecified) returned FXIa mix inh inactive, AP ELISA ortho inactive, HePTP inh inactive, FXIIa mix inh inactive and BAP1 block inactive.
For CC1(C)C(=O)N(Cc2ccccc2)c2ccccc2N1C(=O)c1ccc(Br)cc1 the results were BAP1 block inactive.
Screening COc1ccccc1NC(=O)c1ccccc1NC(=O)c1ccccc1C returned HePTP inh inactive.
O=C(O)c1cccc2c1NC(c1cccc(Cl)c1Cl)C1CC=CC21 (stereo unspecified) was read as HePTP inh 87.7.
`NC1=NC2(CCCC2)N=C(Nc2cccc3ccccc23)N1` gave HePTP inh inactive.
O=C1NC(=O)N(c2ccc(Cl)cc2)C(=O)/C1=C/c1ccc(N2CCOCC2)o1 was read as HePTP inh inactive.
For Cc1cc(Cl)cc(C)c1OCCCCNCCO the results were HePTP inh 105.1.
For CC(=O)NN1C(=O)/C(=C/c2cc3c(cc2[N+](=O)[O-])OCO3)SC1=S the results were HePTP inh 93.
Cc1ccc(OCC(=O)Oc2ccc(C(=O)c3ccccc3)cc2C)c(C)c1 was read as HePTP inh 103.6.
Screening O=C(c1ccc(Cl)cc1)N(Cc1ccccc1)c1cccc([N+](=O)[O-])c1 returned HePTP inh inactive.
For O=C(O)CC(C(=O)OCCOc1ccccc1)N1CCOCC1 (stereo unspecified) the results were HePTP inh inactive and BAP1 block inactive.
For CCOC(=O)C(=CC1=C/C(=C/N(C)C)C(=O)O1)C(=O)OCC the results were HePTP inh 81.
COc1ccc(CCn2c(SCC(=O)Nc3cc(C)on3)nc3ccsc3c2=O)cc1OC was read as FXIa mix inh inactive, AP ELISA ortho inactive, HePTP inh inactive, FXIIa mix inh 21.8 and BAP1 block inactive.
`CCCCOc1ccc(/C=C2/C(=O)NN(c3ccc(C(=O)OCC)cc3)C2=O)cc1OC` gave HePTP inh inactive.
Screening O=C(CC(=O)Nc1cccc(C(F)(F)F)c1)Nc1cccc(C(F)(F)F)c1 returned HePTP inh 99.
`COc1ccc(N2C(=O)c3ccc(C(=O)Nc4ccccc4I)cc3C2=O)cc1` gave HePTP inh inactive.
For CCOc1cccc(=[O+]CC)c2c(C)oc(C)c12 the results were HePTP inh 101.9.
For Cc1ccc(-c2csc(Nc3cccc(O)c3)n2)c(C)c1 the results were HePTP inh inactive.
Screening O=C(/C=C/c1ccco1)Nc1cc(Cl)ccc1C(=O)O returned HePTP inh 102.
For Cc1ccc(C(=O)Nc2ccccc2C(=O)N2CCOCC2)cc1 the results were HePTP inh inactive.
`CCOc1ccc(C(=O)Nc2ccc3oc(-c4ccccc4F)nc3c2)cc1Cl` gave HePTP inh inactive.
For COc1ccc(OC)c(C(c2c(C)[nH]n(-c3ccccc3)c2=O)c2c(C)[nH]n(-c3ccccc3)c2=O)c1 the results were HePTP inh 104.
`O=C1CS/C(=N\N=C\c2cn(Cc3ccc(Cl)cc3Cl)c3ccccc23)N1` gave HePTP inh 66.0.
`COc1ccccc1C1NC(=O)NC(C)=C1C(C)=O` (stereo unspecified) gave FXIa mix inh inactive, AP ELISA ortho inactive, HePTP inh inactive, FXIIa mix inh 72 and BAP1 block inactive.
Screening O=C(/C=C/c1ccco1)NCc1ccc(Cl)cc1 returned HePTP inh inactive.
For CCOC(=O)c1c(C)[nH]c(C(=O)COC(=O)C2CC2C)c1C (stereo unspecified) the results were FXIa mix inh 27, AP ELISA ortho inactive, HePTP inh inactive, FXIIa mix inh inactive and BAP1 block inactive.
Screening O=C(O)c1ccc(/C=c2\sc3n(c2=O)CCN=3)cc1 returned HePTP inh inactive.
Screening Cc1cc(C)n(-c2ccc3cccc(N)c3n2)n1 returned BAP1 block inactive.
`O=C(O)c1cccc(-c2ccc(/C=N/Nc3ccc([N+](=O)[O-])cn3)o2)c1` gave HePTP inh 102.
Screening CCc1nc(N2CCCCC2)c2oc3ccccc3c2n1 returned FXIa mix inh inactive, AP ELISA ortho inactive, HePTP inh inactive, FXIIa mix inh inactive and BAP1 block inactive.
